Fewer inactive variants are shown than the library holds. Bounds are passed on as bounds.

First the molecules themselves.
B1: tRNA (parent)
chain: GUUCCGUUGGCGUAAUGGUAACGCGUCUCCCUCCUAAGGAGAAGACUGCGGGUUCGAGUCCCGUACGGAACG

In this data set the parent is B1. Nature of the data set: yeast fitness relative to wild type (ratio to wild type); higher = fitter; tRNA-Arg(CCU), competitive growth, 37 C, YPD. Put shortly: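 Genotype frequency changes were the basis for Darwinian fitness relative to wild type. The frequencies came from 100-nucleotide paired-end sequencing of gene amplicons from the start population and each end population of pooled yeast strains with tRNA-Arg(CCU) gene variants at the native locus. Competition ran in YPD at 37°C for 24 hours in six replicates, genotypes needed ≥ 100 starting reads, and estimates < 0.5 were set to 0.5.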
With A37G G68A A69G, the yeast fitness is at most 0.5.

Take C33U G63C: the yeast fitness is 0.545.

On to U19C G48A C62A U64C, for which the yeast fitness is 0.636.

With U13A C27U G44C, the yeast fitness is 0.637. With C4U C11U U28A C29G G51A G56A G67C, the yeast fitness was at most 0.5. Turning to A15U U47A G58A A65C, the yeast fitness was at most 0.5.

With C27U A43C U59A C62U, the yeast fitness is 0.517. On to C27U C33G G39A A43G A57G C61U C62U, for which the yeast fitness was at most 0.5.

As to G17C C24G C46G C66U, the yeast fitness is at most 0.5.

On to U2C U26G G38C, for which the yeast fitness is at most 0.5. As to C4A A15U G18C G56C, the yeast fitness is at most 0.5.

For the variant C31U C33A G50A A65G, the yeast fitness was at most 0.5. Consider U2G U3A C5U U7C U8A A20C U35C A37U A57C, for which the yeast fitness came to 0.565. As for U7G A15C U16A C33G A37C C49A C61U A70U, the yeast fitness is at most 0.5.

For the variant A20G C27G A43U G63A G68C, the yeast fitness was at most 0.5.

For the variant G38C A42G C62U, the yeast fitness is at most 0.5. Regarding U13C C30U A40G C55A G63C A65C, the yeast fitness was at most 0.5. For the variant C11G C29G U35C U47A G68C, the yeast fitness is at most 0.5. The figure for A40G U59C C60A U64A is at most 0.5; for C33G A36G G39C G67U it is at most 0.5. Regarding G9C G17A U19C G23A G67U, the yeast fitness is at most 0.5. In the case of G18A C30A C34G, the yeast fitness was at most 0.5. Consider C27U C30U U53A, for which the yeast fitness worked out at 0.62. As for C22U C49U U64A A70U, the figure is at most 0.5.

Consider A37C A65G G68U, for which the yeast fitness turned out to be 0.801. For G18A U35A A40G C61U, the yeast fitness was at most 0.5. As for C11U C24U C49A C62A, the figure is at most 0.5; as for C4A C24U A65U, at most 0.5. In the case of C11U G52C C66U, the yeast fitness is at most 0.5.

On to G6C C24A G58C A65C, for which the yeast fitness was at most 0.5. With C22G C66U A69U, the yeast fitness was determined as 0.685. The figure for U19C C55G is 0.676; for C30G C33G C60G A70U it is at most 0.5.

Turning to U13A C29U A40C A69U, the yeast fitness was at most 0.5. As for C5U C24U A36G G41C, the figure is at most 0.5. Consider A15U A36C G48C U59A C66U, for which the yeast fitness is at most 0.5. On to U13C G23C, for which the yeast fitness was 0.511. The figure for U13A A14U C22G A45U is 0.507. As for U7C G25A U47C U64G G68C, the yeast fitness was at most 0.5. U2G C24A C33U A40G G51C A57U: the yeast fitness is at most 0.5. Take G18A A42G G48C: the yeast fitness was at most 0.5.

For U7A A37G A40G A43G G52C U59G, the yeast fitness worked out at 0.556. Take G18A G68U: the yeast fitness is 0.711. With C11A C27A C55U G63A G67C, the yeast fitness is at most 0.5.

For the variant U7C U26C C31G U35C C46A C66A, the yeast fitness is at most 0.5. Take A15G C60G: the yeast fitness stood at 0.668. The figure for C5A A43G is 0.903; for C34G G48C C62U C66G it is at most 0.5; for A15U A40U C61U A70G it is 0.718. In the case of C4A U16C G17A C31U U54A, the yeast fitness was at most 0.5.

Take C62A G63A: the yeast fitness stood at 0.578.

Turning to G10A A20G A40C A42C, the yeast fitness is at most 0.5. As to G10A A21C C22A G25C G38A U59A C60U, the yeast fitness is at most 0.5.

As to C11G A43U, the yeast fitness worked out at 0.726.

In the case of G25A A69C, the yeast fitness worked out at 1.02. C61U G63U G68A: the yeast fitness was 0.529. The figure for G18A A45C C49U C62G C66U is at most 0.5; for A15G G23A G25A G38A A70U it is at most 0.5; for C30G G41A it is 0.568. As for C22U U26A C29U G52C, the yeast fitness was found to be 0.624. For A14C G25A C29G A45U C62A A70C, the yeast fitness was at most 0.5. As to U7G A43U A65C, the yeast fitness is 1. Take C33A A45G C49U A70U: the yeast fitness was at most 0.5. Take C55A U59A: the yeast fitness was found to be 0.513. As for A14G A15G A37G A45U C66U, the figure is at most 0.5; as for G10C G23A G52C C62U, 0.55; as for U13G C33G, 0.51.

As for C27G A43C, the yeast fitness is 0.611. With C22A U28A U47G, the yeast fitness is at most 0.5. As for G39C C46G, the figure is 0.875; as for C4G U13C A40U A42C C66U, at most 0.5; as for U53A C55A, 0.756.

Regarding U2C G12C C34A A40C, the yeast fitness was at most 0.5. Take C4G A14G U26C A36G A37C: the yeast fitness was at most 0.5. For C5A U7A G52A G67A, the yeast fitness was at most 0.5. Consider C33A G38C A43G U53C, for which the yeast fitness came to 0.547. Regarding C5G G12C G18A C24U C29U A36G A45C A69C, the yeast fitness is at most 0.5. Turning to A14U C27G C34A C61U C66G A69U, the yeast fitness is at most 0.5. For the variant C11A U28C A42G A43U C46U C62U, the yeast fitness is at most 0.5. Turning to A15C C24G A45G C55U, the yeast fitness was at most 0.5.

For A21U U53A A65C G67A, the yeast fitness was found to be 0.682. For the variant C46A C55A, the yeast fitness amounted to 0.562. Consider U7C U26C U53A, for which the yeast fitness was at most 0.5.

Values taken from the RNAGym collection of RNA variant scans (doi:10.1126/science.aae0568).
